For data set [1], the system named is Plenodomus lingam. The experiment in a line: Antifungal activity against Leptosphaeria maculans isolate BJ-125/UAMH-9410 assessed as mycelial growth inhibition at 0.5 mM incubated under constant light for 5 days by mycelial radial growth bioassay. The format is functional. As to conditions: isolate BJ-125/UAMH-9410, 120 h, read-out: GI. In outline: (§1)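 Mycelial radial growth assay. L. maculans (BJ125 or UAMH-9410) was grown on V8 agar. A 4 mm plug cut from 7-day-old V8 plates was placed upside down at the centre of PDA wells (33 mm) containing compound dissolved in CH3CN. Controls held 1% CH3CN in PDA. Plates were incubated under constant light for 5 days. Mycelial diameter was measured, and % inhibition = 100 − [(amended/control diameter) × 100]. Triplicate, at least twice; mean ± SD.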

The subject of data set [2] is Plenodomus lingam. The experiment in a line: Antifungal activity against Leptosphaeria maculans isolate BJ-125/UAMH-9410 assessed as mycelial growth inhibition at 0.1 mM incubated under constant light for 5 days by mycelial radial growth bioassay. The format is functional. As to conditions: for inhibition of growth at 100 µM: isolate BJ-125/UAMH-9410, 120 h, read-out: GI. The method in brief: as §1

Data set [3] in a line: Drug metabolism in Leptosphaeria maculans isolate BJ-125 assessed as drug recovery at 0.10 mM after 24 hr by HPLC analysis. The format is ADME, organism-based. As to conditions: plenodomus lingam, Leptosphaeria maculans isolate BJ-125 (fungus); read-out: Drug recovery. In outline:
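Minimal medium (50 mL) was inoculated with isolate BJ-125 spores (106/mL) and shaken at 120 rpm, 23 °C, under constant light. After 2 days, compound in CH3CN was added (final 0.10 mM), also to noninoculated medium as a stability control. Broth samples taken up to 72 h were extracted with EtOAc and quantified by HPLC-DAD against calibration curves; basified broth was extracted with CHCl3/MeOH for amines. At least three independent experiments ± SD.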

Data set [4] has as its system Plenodomus lingam. The experiment in a line: Antifungal activity against Leptosphaeria maculans isolate BJ-125/UAMH-9410 assessed as mycelial growth inhibition at 0.2 mM incubated under constant light for 5 days by mycelial radial growth bioassay. The format is functional. As to conditions: isolate BJ-125/UAMH-9410, 120 h, read-out: GI. In outline: as §1

The structures appear in SMILES notation. The source made the active and inactive calls. No cut-off for these calls is given here.

As for `CSC(=S)NCc1c[nH]c2ccccc12` [BRASSININ], the inhibition of growth at 500 µM with Plenodomus lingam [1] came to 55%. Further, in the data set on Plenodomus lingam [2], the inhibition of growth at 100 µM was determined as 10%. Moreover, the remaining at 24 h, 100 µM in data set [3] is below 5%. Also, in the data set on Plenodomus lingam [4], the inhibition of growth at 200 µM came out at 21%.
For `CS/C(S)=N/CCCc1c[nH]c2ccccc12`, in that order: 67%, 21%, 37% and 46%.
On the same counts, the results for `CSC(=S)NCc1cc2ccccc2[nH]1` [ISOBRASSININ] are 43%, 13%, below 5% and 22%.
`OCCc1c[nH]c2ccccc12` [TRYPTOPHOL]: the inhibition of growth at 500 µM in the data set with Plenodomus lingam [1] amounted to 29%. The “growth inhibition (GI)” value with Plenodomus lingam [2] was “inactive”. In addition, the inhibition of growth at 200 µM with Plenodomus lingam [4] was 16%.
For `CC(=O)NCc1cc2ccccc2[nH]1`, the inhibition of growth at 500 µM in the data set with Plenodomus lingam [1] stood at 33%. Besides, in the data set on Plenodomus lingam [2], the inhibition of growth at 100 µM came out at 7%. Further, the inhibition of growth at 200 µM in the data set with Plenodomus lingam [4] came to 18%.
On the same counts, the results for `CC(=O)NCc1ccc(-c2ccccc2)cc1` are 30%, 9% and 17%.
On the same counts, the results for `COn1c(CNC(C)=O)cc2ccccc21` are 15%, 4% and 11%.
In the case of `CSC(=S)NCc1ccc(-c2ccccc2)cc1`, in the data set with Plenodomus lingam [1], the inhibition of growth at 500 µM came to 46%. The inhibition of growth at 100 µM in the data set with Plenodomus lingam [2] amounted to 14%. For the same molecule, in data set [3], the remaining at 24 h, 100 µM was below 5%. The inhibition of growth at 200 µM in the data set with Plenodomus lingam [4] came to 32%.
For `CC(=O)NCCc1c[nH]c2ccccc12` [NB-ACETYLTRYPTAMINE], the inhibition of growth at 500 µM with Plenodomus lingam [1] is 15%. Also, the “growth inhibition (GI)” value in the data set on Plenodomus lingam [2] was “inactive”. For the same molecule, the inhibition of growth at 200 µM in the data set with Plenodomus lingam [4] was determined as 7%.
In the case of `NCCc1c[nH]c2ccccc12` [TRYPTAMINE], the inhibition of growth at 500 µM with Plenodomus lingam [1] was 28%. Further, the inhibition of growth at 100 µM in the data set on Plenodomus lingam [2] was 12%. In the data set with Plenodomus lingam [4], the inhibition of growth at 200 µM amounted to 15%.
As for `c1ccc2[nH]cnc2c1` [BENZIMIDAZOLE], in the data set with Plenodomus lingam [1], the inhibition of growth at 500 µM stood at 35%. Besides, the inhibition of growth at 100 µM with Plenodomus lingam [2] stood at 11%. In the data set on Plenodomus lingam [4], the inhibition of growth at 200 µM amounted to 20%.
Consider `COn1c(CN)cc2ccccc21`, for which, in the data set with Plenodomus lingam [1], the inhibition of growth at 500 µM stood at 19%. The “growth inhibition (GI)” value in the data set on Plenodomus lingam [2] was “inactive”. Besides, the inhibition of growth at 200 µM with Plenodomus lingam [4] was 8%.
As to `COn1c(CNC(=S)SC)cc2ccccc21` [1-METHOXYISOBRASSININ], in the data set on Plenodomus lingam [1], the inhibition of growth at 500 µM was 34%. Moreover, the inhibition of growth at 100 µM with Plenodomus lingam [2] came out at 7%. The remaining at 24 h, 100 µM in data set [3] stood at 47%. Besides, in the data set with Plenodomus lingam [4], the inhibition of growth at 200 µM was determined as 15%.
Turning to `NCc1cc2ccccc2[nH]1` [2-INDOLYLMETHANAMINE], in the data set with Plenodomus lingam [1], the inhibition of growth at 500 µM was determined as 33%. In addition, in the data set on Plenodomus lingam [2], the “growth inhibition (GI)” value is “inactive”. The inhibition of growth at 200 µM with Plenodomus lingam [4] is 19%.
As to `CSC(=S)NCCc1c[nH]c2ccccc12` [METHYL TRYPTAMINEDITHIOCARBAMATE], the inhibition of growth at 500 µM with Plenodomus lingam [1] was determined as 100%. In addition, the inhibition of growth at 100 µM with Plenodomus lingam [2] is 43%. Further, in data set [3], the remaining at 24 h, 100 µM came to 55%. For the same molecule, the inhibition of growth at 200 µM in the data set on Plenodomus lingam [4] was found to be 71%.
On to `NCCCc1c[nH]c2ccccc12`, for which, in the data set with Plenodomus lingam [1], the inhibition of growth at 500 µM worked out at 27%. Further, the “growth inhibition (GI)” value with Plenodomus lingam [2] is “inactive”. In the data set on Plenodomus lingam [4], the inhibition of growth at 200 µM amounted to 14%.
`CC(=O)NCCCc1c[nH]c2ccccc12`: the inhibition of growth at 500 µM with Plenodomus lingam [1] was determined as 24%. Also, in the data set on Plenodomus lingam [2], the inhibition of growth at 100 µM was 10%. The inhibition of growth at 200 µM with Plenodomus lingam [4] stood at 13%.
As to `OCCCc1c[nH]c2ccccc12`, the inhibition of growth at 500 µM in the data set with Plenodomus lingam [1] is 18%. Moreover, the inhibition of growth at 100 µM with Plenodomus lingam [2] turned out to be 7%. In the data set with Plenodomus lingam [4], the inhibition of growth at 200 µM was found to be 14%.
Regarding `CSC(=S)OCCCc1c[nH]c2ccccc12`, the inhibition of growth at 500 µM in the data set with Plenodomus lingam [1] amounted to 31%. Moreover, the inhibition of growth at 100 µM with Plenodomus lingam [2] was determined as 5%. Further, the inhibition of growth at 200 µM with Plenodomus lingam [4] stood at 18%.
Turning to `CSC(=S)OCCc1c[nH]c2ccccc12` [METHYL TRYPTOPHOLDITHIOCARBAMATE], the inhibition of growth at 500 µM with Plenodomus lingam [1] came out at 32%. Besides, the inhibition of growth at 100 µM in the data set with Plenodomus lingam [2] worked out at 7%. For the same molecule, the remaining at 24 h, 100 µM in data set [3] amounted to 15%. Besides, the inhibition of growth at 200 µM in the data set on Plenodomus lingam [4] was found to be 15%.
